# Assay results as given in publication PMC3592994 (Hepatology (Baltimore, Md.), 2013).
# Counter-ions that a name gives are not always drawn.
# Experiments:
# [1] = test system: Bsep, Mdr2, Ost-β, Sult2a1, Shp, Ntcp; assay: Hepatic gene expression in gavaged mice; format: in vivo, mouse
# How it was run: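 Female C57BL6 mice aged 7–8 weeks were gavaged twice daily for 2 days with 200 μL 20% cyclodextrin, 50 mg/kg cholic acid, or cholic acid plus 500 mg/kg test compound. Livers were harvested at 4 pm on day 2 after an 8-h fast, and hepatic gene expression was measured. Data are mean ± SEM, n = 6, by one-way ANOVA.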
# [2] = test system: BSEP, SHP, CYP7A1; format: cell-based, human; details: 50 μM, 24 hours; for induction of BSEP gene expression: scrambled siRNA group; for repression of CYP7A1 expression: siScramble group; for induction of SHP gene expression: siScrambled group, versus vehicle
# [3] = test system: BSEP, SHP; assay: BSEP and SHP gene expression in primary human hepatocytes; format: cell-based; details: 50 μM, 24 hours
# [4] = target: T1, FXR-LBD (Homo sapiens, UniProt Q96RI1); assay: HTRF cofactor; format: biochemical; details: for CDCA-mediated recruitment of SRC-1 peptide to FXR-LBD: 9 or 100 μM CDCA, 0-600 μM compound, dose-dependent; for recruitment of SRC-1 peptide to FXR-LBD by compound alone: agonist mode, no CDCA
# T1 sequence (Q96RI1 244-472 isoform Q96RI1-2): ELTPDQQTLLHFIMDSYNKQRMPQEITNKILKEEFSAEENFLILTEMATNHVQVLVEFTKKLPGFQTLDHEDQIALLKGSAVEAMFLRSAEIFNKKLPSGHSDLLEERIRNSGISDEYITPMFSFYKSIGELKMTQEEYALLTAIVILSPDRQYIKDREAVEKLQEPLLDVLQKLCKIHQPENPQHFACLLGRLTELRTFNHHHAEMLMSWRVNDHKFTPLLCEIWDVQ
# [5] = target: T2, FXRα2 (Homo sapiens, UniProt Q96RI1); format: cell-based; details: for FXR transactivation relative to vehicle-treated control: 50 μM compound; for FXR transactivation relative to vehicle-treated control / EC50: 24 hours; for EC50: read-out: EC50 of FXR transactivation, agonist mode, 0-100 μM
# T2 sequence (Q96RI1 1-472 isoform Q96RI1-2): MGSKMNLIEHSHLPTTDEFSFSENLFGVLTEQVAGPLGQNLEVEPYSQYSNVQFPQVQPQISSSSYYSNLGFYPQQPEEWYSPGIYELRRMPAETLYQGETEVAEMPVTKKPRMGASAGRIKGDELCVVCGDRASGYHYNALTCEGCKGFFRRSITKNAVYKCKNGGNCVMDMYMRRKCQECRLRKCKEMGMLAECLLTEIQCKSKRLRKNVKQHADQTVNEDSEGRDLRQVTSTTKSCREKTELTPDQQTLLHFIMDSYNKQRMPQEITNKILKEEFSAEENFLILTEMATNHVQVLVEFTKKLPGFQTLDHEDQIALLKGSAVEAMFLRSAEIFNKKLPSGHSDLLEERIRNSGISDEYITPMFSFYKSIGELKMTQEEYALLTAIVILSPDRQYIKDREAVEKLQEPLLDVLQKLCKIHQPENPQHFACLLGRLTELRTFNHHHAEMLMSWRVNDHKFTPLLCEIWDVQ
# T2 sequence (P19793 1-462 partner): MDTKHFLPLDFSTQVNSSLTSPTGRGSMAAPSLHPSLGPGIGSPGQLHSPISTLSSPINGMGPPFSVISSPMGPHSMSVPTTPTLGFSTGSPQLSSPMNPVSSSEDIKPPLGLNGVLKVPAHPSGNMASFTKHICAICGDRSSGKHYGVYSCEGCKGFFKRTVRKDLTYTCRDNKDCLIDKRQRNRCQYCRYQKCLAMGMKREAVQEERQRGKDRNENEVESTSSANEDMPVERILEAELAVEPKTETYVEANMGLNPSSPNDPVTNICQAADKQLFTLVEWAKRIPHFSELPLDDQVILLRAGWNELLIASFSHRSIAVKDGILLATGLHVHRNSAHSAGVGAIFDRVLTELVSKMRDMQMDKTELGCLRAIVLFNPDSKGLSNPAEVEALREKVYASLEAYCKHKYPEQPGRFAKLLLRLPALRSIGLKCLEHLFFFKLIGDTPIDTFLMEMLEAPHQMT
# [6] = test system: BSEP; assay: BSEP protein western blot in Huh7 cells; format: cell-based, human; details: 0.5 μM GW4064, 24 hours
# [7] = test system: FXR-mediated bile acid efflux in Huh7 cells; assay: Huh7 3H-taurocholic acid efflux; format: cell-based, human
# How it was run: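 Huh7 cells were pretreated overnight with vehicle or 0.5 μM GW4064 with or without 25–50 μM test compound. Cells were washed for 1.5 h, then ³H-taurocholic acid efflux over 5 min was measured. Data are mean ± SEM, n = 3, by one-way ANOVA.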
# [8] = test system: FGF19; assay: Secreted FGF19 in Huh7 cell culture media; format: cell-based, human; details: for levels of secreted FGF19: 0.5 μM GW4064
# How it was run: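 Huh7 cells were incubated for 24 h with 0.5 μM GW4064 plus 0–100 μM test compound. FGF19 secreted into the culture medium was then assayed. Data are mean ± SEM, n = 3, by one-way ANOVA.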
# [9] = test system: BSEP; details: X. laevis oocytes expressing BSEP ref 20; cited from earlier work
# [10] = test system: BSEP; assay: BSEP gene expression in Huh7 cells; format: cell-based, human
# How it was run: (§1)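 Relative mRNA was quantified by qPCR. Data are mean ± SEM, n = 3, by one-way ANOVA against the agonist-alone or vehicle group.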
# [11] = test system: NTCP; details: NTCP-transfected Xenopus laevis oocytes ref 19; cited from earlier work
# [12] = test system: SHP and MDR3; assay: SHP and MDR3 gene expression in Huh7 cells; format: cell-based, human; details: 0-100 μM PM5S, 0.5 μM GW4064, 24 hours
# How it was run: as §1
# [13] = Serum bile acid concentrations in gavaged mice; format: in vivo, mouse; details: CA+PM5S co-gavaged mice versus vehicle or CA groups
# How it was run: (§2)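 Female C57BL6 mice aged 7–8 weeks were orally gavaged twice daily for 2 days (day 1 at 5:30 and 10:30 pm; day 2 at 8:30 am and 1:30 pm). Groups received 200 μL 20% cyclodextrin, 50 mg/kg cholic acid, or cholic acid plus 500 mg/kg test compound. After an 8-h fast, serum was collected at 4 pm on day 2 and analysed by UPLC/MSMS. Data are mean ± SEM, n ≥ 6, by one-way ANOVA.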
# [14] = test system: FGF19; assay: FGF19 gene expression in Huh7 cells; format: cell-based, human; details: 25-100 μM PM5S, 0.5 μM GW4064, 24 hours
# How it was run: as §1
# [15] = test system: primary human hepatocytes; details: primary human hepatocytes ref 19; cited from earlier work
# [16] = Serum PM5S in gavaged mice by UPLC/MSMS; format: in vivo, mouse
# How it was run: as §2
structure (smiles),measurement,setting,value
"C[C@H](CCC(=O)O)[C@H]1CC[C@H]2[C@@H]3[C@H](O)C[C@@H]4C[C@H](O)CC[C@]4(C)[C@H]3C[C@H](O)[C@]12C [CA, cholic acid, reference compound]","Hepatic gene expression levels of Bsep, Mdr2, Ost-β, and Sult2a1","[1]; CA group, 50 mg/kg versus vehicle",significantly induced
"C[C@H](CCC(=O)O)[C@H]1CC[C@H]2[C@@H]3[C@H](O)C[C@@H]4C[C@H](O)CC[C@]4(C)[C@H]3CC[C@]12C [CDCA, chenodeoxycholic acid, reference compound]",induction of BSEP gene expression,[2],390%
same,repression of CYP7A1 expression,[2],> 90%
same,induction of SHP gene expression,[2],481%
same,BSEP expression induction,[3],7.5 fold
"C[C@H](O)[C@H]1CC[C@H]2[C@@H]3CC[C@H]4C[C@@H](OS(=O)(=O)[O-])CC[C@]4(C)[C@H]3CC[C@]12C.[Na+] [EPAS, epiallo-pregnanediol 3-sodium sulfate]",CDCA-mediated recruitment of SRC-1 peptide to FXR-LBD,[4],inhibited
same,recruitment of SRC-1 peptide to FXR-LBD by compound alone,[4],unable to induce
same,activity of FXR in presence of CDCA,[5],inhibited
same,FXR transactivation relative to vehicle-treated control,[5],183%
same,EC50,[5],22.6 µM
"CC(=O)C1CCC2C3CC[C@@H]4C[C@@H](OS(=O)(=O)O)CC[C@]4(C)C3CC[C@]12C (stereo partly drawn) [EPS, epipregnanolone sulfate]",CDCA-mediated recruitment of SRC-1 peptide to FXR-LBD,[4],inhibited
same,recruitment of SRC-1 peptide to FXR-LBD by compound alone,[4],unable to induce
same,activity of FXR in presence of CDCA,[5],inhibited
same,FXR transactivation relative to vehicle-treated control,[5],125%
same,EC50,[5],15.1 µM
"CC(C)c1onc(-c2c(Cl)cccc2Cl)c1COc1ccc(/C=C/c2cccc(C(=O)O)c2)c(Cl)c1 [GW4064, reference compound]",increase in BSEP protein levels,[6]; relative to vehicle,1.5 fold
same,3HTC efflux,"[7]; 0.5 μM GW4064 overnight, relative to vehicle",significantly increased
same,increase in secreted FGF19,"[8]; 0.5 μM GW4064, 24 hours",2.8 fold
"CC(=O)[C@H]1CC[C@H]2[C@@H]3CC[C@H]4C[C@@H](OS(=O)(=O)O)CC[C@]4(C)[C@H]3CC[C@]12C [PM5S, epiallopregnanolone sulfate]",induction of BSEP gene expression,[2],160%
same,repression of CYP7A1 expression,[2],> 90%
same,induction of SHP gene expression,[2],200%
same,GW4064-mediated BSEP protein expression,[6]; 10 μM PM5S,inhibited
same,BSEP protein expression,[6]; 25-100 μM PM5S,completely abolished
same,GW4064-induced increase in 3HTC efflux,"[7]; cotreated with 25 or 50 μM PM5S, 0.5 μM GW4064",abolished
same,efflux of bile acids,[9],reduce the efflux
same,CDCA-mediated BSEP expression,"[10]; all PM5S concentrations tested, 50 μM CDCA, 24 hours",significantly reduced
same,GW4064-mediated BSEP gene expression,"[10]; increasing PM5S doses (0-100 μM), 0.5 μM GW4064, 24 hours",completely abolished
same,BSEP expression,[3],modestly increased
same,SHP expression induction,[3],to a lesser extent than CDCA
same,levels of secreted FGF19,[8]; 50 μM and 100 μM PM5S,reaching significance
same,levels of secreted FGF19,[8]; cotreatment with 10 μM and 25 μM PM5S,trend towards a reduction
same,induction of Bsep and Mdr2 expression,[1]; CA+PM5S group compared to CA group,significantly abrogated
same,Shp and Ntcp expression levels,"[1]; CA+PM5S, CA and vehicle groups",no differences
same,CDCA-mediated recruitment of SRC-1 peptide to FXR-LBD,[4],able to inhibit
same,recruitment of SRC-1 peptide to FXR-LBD by compound alone,[4],unable to potentiate
same,taurocholate uptake by NTCP,[11],competitively inhibit
same,GW4064-mediated SHP and MDR3 gene expression,[12],significantly abrogated
same,serum CA levels,[13],significantly raised
same,GW4064-mediated FGF19 gene expression,[14],significantly reduced
same,Na+-dependent and Na+-independent influx of taurocholate,[15],reduce
same,PM5S concentrations abrogating CDCA-mediated FXR transactivity,[5],≥ 5 µM
same,FXR transactivation relative to vehicle-treated control,[5],182%
same,EC50,[5],> 83 µM
same,Serum PM5S mean concentration ± SEM,[16]; mice gavaged 50 mg/kg cholic acid + 500 mg/kg PM5S twice daily for 2 days,3208.6 ± 1847.1 µM
same,Serum PM5S mean concentration ± SEM,[16]; mice gavaged 50 mg/kg cholic acid twice daily for 2 days,10.7 ± 9.6 µM
